The list is not random: actives were taken first. Their share in the collection is about 0.55%.
OXTR potentiate: potentiates the human oxytocin receptor response | hit rate 0.061% among 320,000 | CHO-OTR cells, Fluo-8 calcium fluorescence, potentiator mode; 0% = oxytocin EC15, 100% = EC100 | P30559 | activation, % at 3 µM;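 active = activation above that plate's cutoff, the mean activation of tested compounds plus 3 SD, cut at about 6.6% in these data, passing the limit was not always enough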;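 note: 100% uses oxytocin at 75 nM as the full agonist control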
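Assay system: CHO cell line stably expressing human OTR. Reagent: EC15 oxytocin agonist. Dosing: single dose, 3.0 µM nominal final compound concentration. Timing: compound 6 min at room temperature before oxytocin, 100 s read. Signal: kinetic Fluo-8 calcium fluorescence. Controls: oxytocin EC15 low and EC100 high.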
zfTRPN1 agonist: agonists of zebrafish TRPN1 channel; activation, % at 3 µM; hit rate 0.18% among 220,000; HEK293 zebrafish TRPN1-YFP, Fluo-8 calcium fluorescence; 100% = response to 87 µM carbachol;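 active = activation above its plate's cutoff, the mean activation of test wells on that plate plus 3 SD, cut at about 19% in these data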;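 note: 0% = DMSO alone and 100% = 87 µM carbachol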
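System: zebrafish TRPN1-YFP in HEK293 cells / Dosing: 3 µM single point / Timing: dye loading 1 h at 37 °C, then 30 min room temperature / Signal: Fluo-8 calcium fluorescence, excitation 470-495 nm, emission 515-575 nm / Read-out basis: percent activation from peak over basal fluorescence ratio, control-normalized / Control set: high carbachol 87 µM, low DMSO alone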
OXTR ag: activates the human oxytocin receptor; P30559; CHO-OTR cells, Fluo-8 calcium fluorescence; normalized: DMSO 0%, oxytocin 100%; activation, % at 3 µM; hit rate 0.32% among 320,000;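 active = activation above the mean of all tested compounds plus 3 SD, cutoff set per screening run, cut at about 20% in these data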;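 note: peak over basal fluorescence ratio from a 100 s FLIPR kinetic read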
TRPML3 agonist: activates the human TRPML3 channel; Q8TDD5; activation, % at 3 µM; HEK293 TRPML3-YFP, Fluo-8 calcium fluorescence; 100% = the carbachol control signal; hit rate 0.29% among 220,000;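 active = activation above its plate's cutoff, the mean activation of the plate's test wells plus 3 SD, cut at about 12% in these data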;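 note: 0% = DMSO only wells and 100% = carbachol wells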
Target sequence (Q8TDD5 whole entry, looked up): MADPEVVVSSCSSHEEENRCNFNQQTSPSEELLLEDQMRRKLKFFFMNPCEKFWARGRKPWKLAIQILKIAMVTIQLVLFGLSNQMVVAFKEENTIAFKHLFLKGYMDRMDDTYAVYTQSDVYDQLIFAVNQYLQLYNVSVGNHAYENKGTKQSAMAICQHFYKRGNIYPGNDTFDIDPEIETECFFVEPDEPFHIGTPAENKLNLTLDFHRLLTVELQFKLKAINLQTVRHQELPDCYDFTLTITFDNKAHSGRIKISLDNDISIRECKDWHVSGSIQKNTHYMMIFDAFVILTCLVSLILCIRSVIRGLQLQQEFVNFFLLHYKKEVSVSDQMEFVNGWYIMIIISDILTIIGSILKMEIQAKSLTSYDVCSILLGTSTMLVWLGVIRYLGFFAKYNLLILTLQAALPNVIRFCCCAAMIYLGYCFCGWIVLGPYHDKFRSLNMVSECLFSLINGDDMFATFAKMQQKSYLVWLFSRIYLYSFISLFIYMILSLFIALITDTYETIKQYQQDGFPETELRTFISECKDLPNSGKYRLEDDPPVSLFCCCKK
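Material: TRPML3-YFP stable HEK293 cells | Dosing: One concentration, 3 µM nominal, 0.3% DMSO | Timing: 125 s total fluorescence read per well | Technique: Fluo-8 calcium dye fluorescence, ex 470-495, em 515-575 nm | Measure: Percent activation from peak-to-basal fluorescence ratio, scaled between DMSO and carbachol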
V1R ag counter: counter-screen for oxytocin receptor agonists: human V1a receptor agonists; P37288; hit rate 0.25% among 320,000; activation, % at 3 µM; CHO-V1R cells, Fluo-8 calcium fluorescence, agonist mode; 0% DMSO, 100% 3 nM vasopressin; AID 2797;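 active = activation above the mean activation of all tested compounds plus 3 SD, per screening run, cut at about 20% in these data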;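 note: signal is peak over basal fluorescence ratio across a 100 second FLIPR read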
OXTR pot cf: confirmation of human oxytocin receptor potentiators; AID 434985; shares compounds with OXTR potentiate; activation, % at 3 µM; CHO-OTR cells, Fluo-8 calcium fluorescence, potentiation; scaled from low-dose to maximal oxytocin; 180 tested, under 10 active;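 active = mean percent activation over triplicates above a cutoff set from solvent-only control plates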;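 note: compounds tested in the presence of an EC15 dose of oxytocin; 0% = EC15 oxytocin with DMSO and 100% = EC100 oxytocin with DMSO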
* hit, by the source's call; x = no result given.

SMILES	OXTR potentiate	zfTRPN1 agonist	OXTR ag	TRPML3 agonist	V1R ag counter	OXTR pot cf
COc1ccc(Br)cc1CN(C)CC(O)COc1ccc(Br)cc1 (configuration not stated)	-6	x	3	x	3	x
O=C(CSc1ncnc2sc3c(c12)CCC3)NCC1CCCO1 (configuration not stated)	20*	x	-1	x	2	-3
CCOC(=O)N[C@H](Cc1c[nH]c2ccccc12)C(=O)NC1CC1	10*	-1	1	-1	0	-2
O=C(Nn1c(C2CCC2)nc2ccccc2c1=O)C1CCC1	13*	-1	-2	1	-1	-8
CS(=O)(=O)N1CCc2ccc(NC(=O)C3CCCO3)cc2C1 (configuration not stated)	-7	x	0	x	2	x
O=c1cc(Nc2ccc3c(c2)OCCO3)[nH]c(=O)n1C1CCCCC1	-11	2	4	1	3	x
CCOc1ccccc1Oc1c(C)oc2cc(OC(=O)c3ccco3)ccc2c1=O	13*	1	-1	0	0	1
COc1ccc(CNC(=O)C2CCN(S(=O)(=O)c3ccc4c(c3)C(C)(C)C(=O)N4C)CC2)cc1	-4	x	0	x	2	x
O=C1c2ccccc2-c2onc3c(Oc4ccccc4)cc(O)c1c23	x	0	x	1	x	x
CCOC(=O)c1sc(C)c2c1NC1(CCCCC1)NC2=O	11*	0	-2	-1	-2	1
Cc1ccc(CNC(=O)Cn2cc(C(F)(F)F)ccc2=O)cc1	-9	0	-2	0	0	x
CN(C)NC(=S)Nc1cccc(C(F)(F)F)c1	4	0	-1	0	0	x
Cc1cc(NC(=O)CN(C)S(=O)(=O)c2cnc[nH]2)ccc1Br	-10	x	-1	x	0	x
Oc1ccc(C=NCCc2ccccc2)cc1	-12	x	0	x	0	x
CCOC(=O)c1c(CN2CCCCC2)oc2ccc(OC)cc12	-3	-1	-1	-1	-1	x
COc1ccc(-c2nc(CN3CCC(C(=O)NC4CCCC4)CC3)c(C)o2)cc1OC	16*	x	0	x	0	-4
CC(OC(=O)C1=COCCO1)C(=O)Nc1ccc(Cl)cn1 (configuration not stated)	4	x	1	x	1	x
Cn1c(=O)c2c(nc(Br)n2CC(=O)C23CC4CC(CC(C4)C2)C3)n(C)c1=O	10*	-1	-1	0	0	-4
Cc1cc(S(=O)(=O)NCc2cccnc2)ccc1F	-4	x	-1	x	1	x
CCOc1ccc(CCNC(=O)COC(=O)c2cc(OC)cc(OC)c2)cc1OCC	9.8*	-2	-2	-1	-1	-3
COc1ccc([N+](=O)[O-])cc1-n1cccc1	13*	0	0	0	0	-7
C=CCn1c(N2CCCC2)nc2c1c(=O)[nH]c(=O)n2C	11*	0	0	-1	-1	-5
C[C@@H]1CN([C@H](C)CO)C(=O)c2cc(NC(=O)Nc3ccc(C(F)(F)F)cc3)ccc2O[C@H]1CN(C)S(=O)(=O)c1cccs1	-6	x	2	x	2	x
COc1cnc(-c2ccccn2)nc1N(C)c1ccccc1	-9	x	-1	x	1	x
CCOc1ccc(-c2c(C(=O)N/N=C/c3ccc(Cl)cc3)nnn2-c2nonc2N)cc1	23*	x	7	x	11	11*
SMILES	OXTR potentiate	zfTRPN1 agonist	OXTR ag	TRPML3 agonist	V1R ag counter	OXTR pot cf
O=C(NC(=S)Nc1ccccc1N1CCCC1)c1ccc(-c2cccc([N+](=O)[O-])c2)o1	11*	2	0	0	-1	-7
Cc1ccc(S(=O)(=O)CCC(=O)OCC(=O)NCC(=O)Nc2c(C)cc(C)cc2C)cc1	4	x	-1	x	0	x
O=C(/C=C/c1ccc([N+](=O)[O-])cc1)c1cccnc1	13*	1	3	1	1	-6
COc1cc(/C=C/C(=O)O)ccc1O	-2	x	1	x	0	x
O=C(NCCc1ccccc1)C1CCN(C2CCN(C(=O)CC3=CCCCC3)CC2)CC1	4	2	1	1	2	x
CCN(CC(=O)Nc1c(F)cccc1F)C(=O)/C=C/c1ccc2ccccc2n1	21*	x	0	x	0	-5
Cc1cccn2cc(CNC(=O)c3ccc(Br)o3)nc12	12*	0	-1	0	0	-3
CC(=O)c1ccc(OCC(=O)Nc2cccc(S(=O)(=O)N3CCCC3)c2)cc1	-14	x	15	x	11	x
O=C(Cn1ncc2ccccc21)N1CCc2ccccc21	12*	-1	-1	0	0	-6
Cc1nc(S/C(=C/c2ccc(-c3cc(Cl)ccc3C)o2)C(=O)O)n[nH]1	4	0	-1	0	0	x
COc1ccc2cc(S(=O)(=O)N3CCOCC3)ccc2c1	11*	0	0	0	1	-4
CSc1nc(N2CCN(Cc3ccc4c(c3)OCO4)CC2)c2ccccc2n1	-9	x	-1	x	0	x
N#C/C(=C\c1ccc(N2CCOCC2)c([N+](=O)[O-])c1)c1nc2ccccc2[nH]1	-7	1	2	1	5	x
O=C(COC(=O)c1ccc[nH]c1=O)NCC12CC3CC(CC(C3)C1)C2	-2	x	0	x	-1	x
O=C(OC(C(=O)NCc1ccccc1)c1ccccc1)c1ccco1 (configuration not stated)	14*	x	0	x	-1	-2
CCCC(=O)Nc1cc(S(=O)(=O)N2CCOCC2)ccc1N1CCCCC1	13*	x	-1	x	0	-7
COCCCNc1c2c(nc3nnnn13)CCCC2	13*	2	2	1	1	-2
COC(=O)c1c(C)noc1-c1snnc1C	11*	1	1	2	0	-7
Cc1cccnc1NC(=O)c1ccc2c(c1)NC(=O)C(C)S2 (configuration not stated)	-3	x	2	x	0	x
O=C(CCCC1=NS(=O)(=O)c2ccccc2N1)N1CCN(c2ccc([N+](=O)[O-])cc2)CC1	-10	x	-1	x	0	x
O=S(=O)(NC1CCCCC1N1CCN(c2ccccc2F)CC1)c1ccc(Cl)cc1 (configuration not stated)	-11	x	-1	x	0	x
C=C(C)COc1cc2oc(=O)c(CC(=O)N3C[C@H]4C[C@@H](C3)c3cccc(=O)n3C4)c(C)c2cc1Cl	-3	x	0	x	3	x
Cc1ccc(N=c2ssnc2Cl)cc1	-11	-1	2	1	2	x
CCOC(=O)c1c(CN2CCC(C)CC2)oc2ccc(OC)cc12	12*	-1	-2	0	-1	-5
O=C(NC1CCCCC1)C1CCN(S(=O)(=O)c2cccc3cccnc23)CC1	14*	1	1	1	1	-4

Screening results as filed in PubChem.
